Assay outcomes (PubChem BioAssay)
The sample as a whole holds a higher share of hits than the screen did.
ALR inh: inhibitors of human ALR sulfhydryl oxidase, primary screen, biochemical, H2O2 detection, HRP-luminol luminescence, single point | FAD-linked sulfhydryl oxidase ALR (Homo sapiens), P55789 | purified ALR, DTT oxidation | inhibition, % (test concentration not listed) | actives 3.8% (n = 290,000);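 active = mean replicate inhibition above about 79%, with every replicate also reaching it, limit read from the data; inconclusive = only one of the two criteria met; inactive = mean below limit and not every replicate reaching it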
Target sequence (P55789 whole entry, looked up): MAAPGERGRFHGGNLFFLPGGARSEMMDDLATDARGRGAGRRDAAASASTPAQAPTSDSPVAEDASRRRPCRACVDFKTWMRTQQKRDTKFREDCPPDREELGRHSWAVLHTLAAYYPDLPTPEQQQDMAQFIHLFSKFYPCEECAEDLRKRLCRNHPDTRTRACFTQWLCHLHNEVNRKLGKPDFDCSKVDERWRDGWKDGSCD
T cell HTS: modulators of CD8 T cell-vesicle binding, primary screen, mouse 2C CD8+ T cells, flow cytometry | actives 0.068% (n = 330,000) | 2C CD8+ T cell-vesicle binding; hits give low values | AID 2052, 2009 | response (vesicle binding), % at 7 µM;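 active = response, share of CD8 T cells binding vesicles, and their 90th percentile fluorescence all below set limits, cut at about 80% in these data, passing the limit was not always enough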;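 note: values below 100% mean blocked vesicle binding to the CD8+ T cells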
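Assay system – 2C mouse CD8+ T cells · Also added – QL9-loaded Drosophila micro-vesicles · Timing – Cell–vesicle co-incubation 1.5 h at 37 °C, staining 20 min on ice · Signal – flow cytometry of vesicle-bound cells · Measure – percent CD8+ FL2 mean versus row control · Controls – Peptide-free naked vesicles (low) and QL9 vesicles with 0.7% DMSO vehicle (high)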
N-glyco inh: increase of ERlucT glycosylation luciferase signal, primary screen, N-linked glycosylation inhibitor project, D54 ERlucT cells, luminescence, set 2 | D54 ERlucT glycosylation luciferase reporter, 24 h; percent of 100 nM tunicamycin response | reporter increase, % at 12.5 µM | actives 0.23% (n = 360,000) | AID 588692, 2011;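 active = mean luciferase reporter signal, scaled so untreated is 0 and the glycosylation-blocking control 100, at or above a set limit in every replicate; inconclusive = mean reaches the limit but not every replicate does; inactive = mean below the limit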;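 note: luciferase carries N-glycosylation sites so blocking glycosylation raises the light; 0% = median of neutral control wells and 100% = median of 100 nM tunicamycin wells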
Starred values were filed as active, the others as inactive; i = inactive; ? = inconclusive; / = not tested or not shown.

SMILES | ALR inh | T cell HTS | N-glyco inh
CN1/C(=C\C=Nc2ccc3ccccc3c2)C(C)(C)c2ccccc21 | / | 642.9 | -2.0
Cc1nnc(SCC(=O)Nc2sc3c(c2C#N)CCCC3)[nH]c1=O | 97.8* | 220.6 | 1.4
N#Cc1ccc(NC(=S)N2CCC3CC2c2cc(-c4ccc5c(c4)OCO5)ccc23)cc1 (stereo not given) | / | / | -5.4
Cc1cc(C(C2C(=O)CC(C)(C)CC2=O)C2C(=O)CC(C)(C)CC2=O)cc(C)c1OC(F)F | 59.7 | 192.6 | 0.0
CCOC(=O)N1CCN(C(=O)C(=O)Nc2sc3c(c2C(=O)O)CC(C)(C)OC3)CC1 | 1.9 | 343.8 | -0.8
Cc1ccc(C)n1-c1sc2c(c1C(=O)O)CCCC2 | 96.1* | 228.8 | 6.4
CCOC(=O)C(=NC1CCCCC1)NNc1cccc(C(F)(F)F)c1 | / | 241.0 | -3.8
CC(=O)C1=C(O)C(=O)N(c2ccc(O)cc2)C1c1ccc(C)cc1 (stereo not given) | 98.8* | 414.8 | 2.5
O=[N+]([O-])c1ccc(O)c(/C=N/Nc2nc3ccccc3[nH]2)c1 | 89.0* | 259.4 | -8.6
Cc1ccc2nc(SCC(=O)NC3CCCc4ccccc43)[nH]c2c1 (stereo not given) | 0.3 | 250.3 | 6.3
O=C(CSc1cn(CC(=O)N2CCOCC2)c2ccccc12)N1CCOCC1 | -1.4 | 915.1 | 3.2
COc1cc(C#CC#CCN2CCCCC2)ccc1O | 99.2* | 569.8 | -1.8
Cc1cc(=O)[nH]c(SCc2csc(-c3ccccc3)n2)n1 | -4.4 | 367.8 | 9.2
O=c1[nH]n(Cc2ccccc2)c2ccccc12 | 98.6* | 287.8 | 1.1
COCCNC(=O)Cc1c(C)c2c(cc(C)c3c(C(C)(C)C)coc32)oc1=O | -4.1 | 269.3 | 18.8
CC(=O)c1cccc(NC(=O)CSCc2ccc(Br)cc2)c1 | -10.4 | 529.8 | -1.2
C=CCNC(=S)NN(c1ccccc1)c1ccccc1 | 62.8 | 604.3 | -1.1
N#CC1=C(N)Oc2cc(N)ccc2C1c1ccc(Cl)cc1 (stereo not given) | 57.4 | 246.7 | -1.4
O=C(O)CSC1CC(=O)N(c2ccc(Cl)cc2)C1=O (stereo not given) | 0.1 | 767.1 | 0.4
Cc1occc1C(=O)Nc1ccc2c(c1)OCCO2 | -1.9 | 453.1 | -7.1
COc1ccc(-n2nnnc2CNC(=O)c2c(-c3ccccc3Cl)noc2C)cc1 | / | / | 1.3
CC(C)(C)C(=O)N1CCc2cc(-c3csc(N)n3)ccc21 | 99.1* | 440.0 | -17.6
Cc1ccc(C(=O)n2nc(-c3ccccc3)nc2NCc2ccco2)cc1 | 2.0 | / | -0.8
CC(C)CC1CCCCC1OC(=O)CN1CCCCC1 (stereo not given) | -10.2 | 323.9 | -0.9
COc1cccc(-c2nc(CS(=O)(=O)CC(=O)NCCc3ccc(C)cc3)c(C)o2)c1 | -32.3 | 302.4 | 2.5
SMILES | ALR inh | T cell HTS | N-glyco inh
COC(=O)[C@@](C)(O)C1(C(=O)SC(C)(C)C)CC1 | 2.1 | 347.8 | 5.7
CC(C)C(NC(N)=O)C(=O)NC1CCCCC1 (stereo not given) | 2.5 | 278.4 | /
CCCS(=O)(=O)c1nc(S(=O)(=O)c2ccc(C)cc2)c(N2CCC3(CC2)OCCO3)s1 | -4.3 | 219.5 | -1.1
COc1ccc(CN2C(=O)c3cccnc3C2=O)cc1S(=O)(=O)N1CCCCC1C (stereo not given) | -0.5 | 409.1 | 0.5
O=C(Nc1nnc(C2CC2)o1)c1ccc(S(=O)(=O)N2CCCc3ccccc32)cc1 | 96.4* | 270.4 | 4.4
Cn1c(SCc2cccc3ccccc23)nnc1-c1ccco1 | 52.3 | 355.5 | 8.5
COc1ccc(NC(=O)N2CCCC(c3ccccc3)C2)cc1 (stereo not given) | -7.7 | 136.3 | -0.1
Cc1c(C(=O)NNC(=S)Nc2ccc(S(N)(=O)=O)cc2)oc2ccccc12 | 99.0* | 144.8 | -0.4
Cc1ccc(CSc2ccc(-c3ccco3)nn2)cc1 | 49.4 | 243.1 | -4.2
Cc1ccc(N2C(=O)c3ccc(C(=O)N4CCN(c5ccc(C)c(C)c5)CC4)cc3C2=O)cc1 | -2.3 | 204.4 | 2.3
CCOC(=O)/C(C#N)=C\C=C1C=CN(C)C=C1 | 99.0* | 90.6 | 0.5
CC(CCc1ccccc1)NCC(O)COc1ccccc1 (stereo not given) | -0.3 | 272.0 | 0.3
c1ccc(-c2n[nH]c(-c3ccccc3)c2-c2nc3ccccc3[nH]2)cc1 | -6.7 | i | 30.9*
COc1ccc(OC)c(-c2cc(C(=O)Nc3c(C)n(C)n(-c4ccccc4)c3=O)no2)c1 | 4.2 | 163.8 | 2.9
O=C(CCCn1c(=S)[nH]c2cc3c(cc2c1=O)OCO3)N1CCN(c2ncccn2)CC1 | 19.8 | 476.1 | -1.5
COc1ccc(-n2c(C)cc(C(=O)CSc3nn4c(=O)c(C(C)(C)C)nnc4s3)c2C)cc1 | 7.2 | 141.5 | 3.5
Cc1nc2ccccn2c1C(=O)N/N=C/c1ccc2c(c1)OCO2 | -2.8 | 278.1 | 7.4
c1ccc(NN=C2c3ccccc3-c3ccccc32)cc1 | / | / | 0.2
CCOC(=O)N(C)c1c(CC)nc2c(OCc3ccccc3)cccn12 | / | / | -0.2
Cn1c(SCC(=O)c2ccc(-c3ccccc3)cc2)nnc1-c1ccco1 | 87.6* | 454.9 | 7.3
CCOC(=O)c1ccc(NC(=O)CSc2nc3c(c(=O)n2C)SC(C)C3)cc1 (stereo not given) | 99.6* | 609.5 | 3.3
COC(=O)CSc1cnc2ccccc2n1 | -0.4 | 456.9 | 1.7
COc1c(/C=N/Nc2ccc(C(=O)O)cc2)c(CCN(C)C(C)=O)cc2c1OCO2 | 96.7* | 208.6 | 0.8
Cc1noc(C)c1CSCC(=O)OCC(=O)Nc1ccc(OC(F)(F)F)cc1 | / | / | 1.2
COc1ccc(-c2cnc3c(c2)C(=O)N([C@H](C)CO)C[C@@H](C)[C@@H](CN(C)C(=O)NC2CCCC2)O3)cc1 | / | / | 0.9
SMILES | ALR inh | T cell HTS | N-glyco inh
CN(c1ccccc1)S(=O)(=O)c1ccc(C(=O)OCC(=O)NCc2cccs2)cc1 | -1.8 | 58.2 | 6.9
CCOc1ccc(NCc2cccn2-c2nnc(N3CCC(C(=O)NCCCN4CCCCC4CC)CC3)s2)cc1 (stereo not given) | 99.2* | 302.9 | -2.6
Cc1cccc(NC(=O)CNC(=O)CN2C(=O)NC3(CCCCC3C)C2=O)c1C (stereo not given) | -2.3 | 613.5 | -0.5
COc1cc(/C=N/Nc2ccc(F)cc2F)cc(OC)c1O | 99.2* | 519.9 | 1.1
CC(=O)Nc1ccc(N2CCN(c3ccc(F)cc3)CC2)cc1 | / | 280.6 | 0.9
Nc1ccc(C(=O)N/N=C/c2cn(Cc3cccc(F)c3)c3ccccc23)cc1 | -17.9 | 290.0 | -7.0
CCOC(=O)c1[nH]c(C)c(C(=O)Nc2cc(Cl)ccc2C)c1C | -17.5 | 209.1 | 29.2*
Cn1cccc1C(=O)OCC(=O)N1CCN(c2ccccc2)CC1 | 97.9* | 369.1 | 0.0
Cc1cccc(S(=O)(=O)Nc2nc3ccccc3nc2Nc2cccc(C(=O)O)c2)c1 | 97.7* | 299.5 | 0.8
COc1ccc(-n2c(C)cc(C(=O)CSc3ccc(NC(C)=O)cc3)c2C)cc1 | 96.8* | 197.2 | -2.7
O=C(O)c1ccccc1N/N=C\c1ccnc2ccccc12 | / | 271.3 | -16.5
O=C(CCCc1c[nH]c2ccccc12)Nc1ncccc1O | 71.0 | 495.4 | 2.9
CCc1ccc(NC(=O)/C(C#N)=C\c2ccc(OC)c(C(=O)O)c2)cc1 | 98.7* | 322.5 | 1.5
CNC(=O)CSc1nnc(-c2ccccc2)n1C | -0.9 | 760.5 | -0.2
Cc1ccc(NC(=O)CSc2nnc(CCC(=O)O)c(=O)[nH]2)cc1 | 98.4* | 491.7 | 0.9
COc1ccc(OC)c(/C=N/NC(=O)C(=O)NCc2cccnc2)c1 | -3.0 | 751.6 | 1.2
